From ChEMBL document CHEMBL5724801, “EUbOPEN Chemogenomics Library - Multiplex” (2024)
Several values for one entry are separate records, joined by “and”; a condition that tells them apart may be missing. Identical values can stand only once.

System: HEK-293T
Experiment: Multiplex assay against HEK293T
Format: toxicity, cell-based
Details: human
Summary of the method: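 Live cells carried four stains from seeding: Hoechst33342, BioTracker Green Microtubule Cytoskeleton Dye, MitoTracker Red and Annexin V Alexa Fluor 680. They were imaged on a CQ1 microscope at 37°C and 5% CO2 after compound addition. Using CellPathfinder machine-learning gating, cells were split into Hoechst high-intensity objects or normal cells, normal cells into healthy, pyknosed or fragmented nuclei, and pyknosed cells into mitotic or apoptotic; tubulin, mitochondrial-mass and membrane-permeability phenotypes are per cents of healthy-nucleus cells.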

[1] = 12 h, 1 µM, compound concentration 1 uM
[2] = 12 h, 10 µM, compound concentration 10 uM
[3] = 24 h, 1 µM, compound concentration 1 uM
[4] = 24 h, 10 µM, compound concentration 10 uM
[5] = 48 h, 1 µM, compound concentration 1 uM
[6] = 48 h, 10 µM, compound concentration 10 uM

## c1ccc2nc(N3CCNCC3)ccc2c1 [QUIPAZINE]
[1]
  Population Apoptotic (%): 6.35% and 5.69%
  Population Fragmented Nuclei (%): 1.8% and 5.66%
  Population Healthy Nuclei (%): 49.61% and 16.98%
  Population Hoechst High Intensity Objects (%): 0%
  Population Membrane Permeable-Phenotype (%): 0.52% and 0%
  Population Mitochondria Different-Phenotype (%): 33.16% and 11.11%
  Population Mitotic Cells (%): 93.65% and 94.31%
  Population Normal (%): 100%
  Population Pyknosed Nuclei (%): 48.59% and 77.36%
  Total Cell Count: 389 and 159
[2]
  Population Apoptotic (%): 10.22% and 12.62%
  Population Fragmented Nuclei (%): 1.36% and 2.36%
  Population Hoechst High Intensity Objects (%): 0.68% and 0%
  Population Membrane Permeable-Phenotype (%): 0.65% and 4.76%
  Population Mitochondria Different-Phenotype (%): 23.53% and 19.05%
  Population Mitotic Cells (%): 89.78% and 87.38%
  Population Normal (%): 99.32% and 100%
  Population Pyknosed Nuclei (%): 46.6% and 81.1%
  Total Cell Count: 296 and 127
[3]
  Population Apoptotic (%): 10.39% and 10%
  Population Fragmented Nuclei (%): 1.31% and 1.74%
  Population Healthy Nuclei (%): 73.44% and 34.3%
  Population Hoechst High Intensity Objects (%): 0%
  Population Membrane Permeable-Phenotype (%): 2.9% and 0%
  Population Mitochondria Different-Phenotype (%): 14.29% and 11.86%
  Population Mitotic Cells (%): 89.61% and 90%
  Population Normal (%): 100%
  Population Pyknosed Nuclei (%): 25.25% and 63.95%
  Population Tubulin-Different-Phenotype (%): 16.29% and 6.78%
[4]
  Population Apoptotic (%): 18.49% and 17.05%
  Population Fragmented Nuclei (%): 1.63% and 1.53%
  Population Healthy Nuclei (%): 74.08% and 31.3%
  Population Hoechst High Intensity Objects (%): 0.41% and 0%
  Population Membrane Permeable-Phenotype (%): 1.1% and 0%
  Population Mitochondria Different-Phenotype (%): 15.98% and 14.63%
  Population Mitotic Cells (%): 81.51% and 82.95%
  Population Normal (%): 99.59% and 100%
  Population Pyknosed Nuclei (%): 24.29% and 67.18%
  Population Tubulin-Different-Phenotype (%): 15.98% and 9.76%
[5]
  Population Fragmented Nuclei (%): 2.36% and 0.5%
  Population Healthy Nuclei (%): 83.55% and 65%
  Population Hoechst High Intensity Objects (%): 0.15% and 0%
  Population Membrane Permeable-Phenotype (%): 6.88% and 1.54%
  Population Mitochondria Different-Phenotype (%): 14.83% and 16.15%
  Population Mitotic Cells (%): 95.81% and 81.16%
  Population Normal (%): 99.85% and 100%
  Population Pyknosed Nuclei (%): 14.09% and 34.5%
[6]
  Population Apoptotic (%): 13.64% and 6.25%
  Population Fragmented Nuclei (%): 3.18% and 1.42%
  Population Healthy Nuclei (%): 86.82% and 64.54%
  Population Hoechst High Intensity Objects (%): 0%
  Population Membrane Permeable-Phenotype (%): 5.34% and 3.3%
  Population Mitochondria Different-Phenotype (%): 17.59% and 12.09%
  Population Mitotic Cells (%): 86.36% and 93.75%
  Population Normal (%): 100%
